Screens (PubChem BioAssay)
NR2E3 ag-1: agonists of human NR2E3 nuclear receptor | inhibition of corepressor binding, % at 3.98 µM | AID 602229 | 0.35% of 360,000 active | CHO-S Gal4-NCOR/VP16-NR2E3 two-hybrid, luciferase | Q9Y5X4;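 active = inhibition above the mean of all tested compounds plus 3 SD, cut at about 70% in these data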;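 note: higher means lower luciferase signal from less NR2E3 corepressor binding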
Rev-erbA mod: Rev-erb alpha (human) modulation; Rev-erbα–FITC-DNA binding, fluorescence polarization, 90 min; activity, % at 10 µM; 0.79% of 370,000 active;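 active = activity above about 14%, limit read from the data; passing the limit was not always enough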
Target sequence (P20393 whole entry, looked up): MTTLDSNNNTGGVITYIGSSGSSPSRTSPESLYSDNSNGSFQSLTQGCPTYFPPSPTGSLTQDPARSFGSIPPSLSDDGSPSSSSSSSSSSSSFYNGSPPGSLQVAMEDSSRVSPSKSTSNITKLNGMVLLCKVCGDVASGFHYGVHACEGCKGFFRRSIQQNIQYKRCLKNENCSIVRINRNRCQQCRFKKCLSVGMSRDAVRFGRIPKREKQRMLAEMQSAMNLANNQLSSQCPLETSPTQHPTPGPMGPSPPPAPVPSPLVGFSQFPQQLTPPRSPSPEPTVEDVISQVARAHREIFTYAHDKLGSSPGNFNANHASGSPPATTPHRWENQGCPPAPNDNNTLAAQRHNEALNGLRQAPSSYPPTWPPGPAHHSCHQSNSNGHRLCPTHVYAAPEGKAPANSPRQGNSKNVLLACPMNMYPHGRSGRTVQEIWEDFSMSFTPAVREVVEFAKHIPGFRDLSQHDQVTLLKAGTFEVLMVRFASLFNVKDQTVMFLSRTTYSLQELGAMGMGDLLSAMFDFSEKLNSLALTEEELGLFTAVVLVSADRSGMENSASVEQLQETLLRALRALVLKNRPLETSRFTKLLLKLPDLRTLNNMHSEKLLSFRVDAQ
PG9 binder: PG9 antibody binding by small molecule; TR-FRET gp120-PG9 antibody binding; inhibition, % at 6.7 µM; 0.43% of 360,000 active; AID 624416; in the data active = inhibition above about 8.5%
NR2E3 ag-2: activates human photoreceptor nuclear receptor NR2E3. GST-NR2E3/biotin-RetCOR TR-FRET, 1536-well. inhibition of corepressor binding, % at 4.78 µM. 0.12% of 320,000 active. AID 2300;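 active = percent inhibition above the cutoff of mean plus 3 SD of all tested compounds, set per screening campaign, cut at about 20% in these data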
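System: GST-tagged NR2E3 plus biotinylated RetCOR corepressor; Buffer or medium: pH 7.5 Tris-based buffer; Probe or stimulus: RetCOR corepressor, biotinylated, 7 nM; Doses: compound at 4.8 µM, single dose; Schedule: 5 h incubation at 4 °C; Technique: time-resolved FRET; Evaluation: percent inhibition of TR-FRET ratio; Replication: one well per compound, singlicate testing.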
NR2E3 ag confirm: confirmation of human NR2E3 agonists. 51% of 2,300 active. inhibition, % at 3.98 µM. CHO-S mammalian two-hybrid NR2E3-NCOR, luciferase luminescence. shares compounds with NR2E3 ag-1;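 active = average inhibition above a cutoff equal to the mean inhibition of all tested compounds plus one SD, cut at about 70% in these data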
GAL4-VP16 luc: GAL4-VP16 reporter inhibition in NR2E3 agonist counterscreen; 29% of 2,300 active; shares compounds with NR2E3 ag-1; CHO-S GAL4-VP16 luciferase reporter, luminescence; inhibition, % at 3.98 µM;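 active = mean inhibition above a cutoff equal to the average over all tested compounds plus one standard deviation, cut at about 70% in these data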;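 note: luciferase from a UAS reporter driven by GAL4-VP16 transactivation; higher means less reporter light so more repression of VP16 activity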
PG9 binder conf: PG9 antibody binding, confirmed. shares compounds with PG9 binder. TR-FRET PG9 antibody binding, biochemical. inhibition, % at 6.7 µM. 90% of 1,500 active; in the data active = inhibition above about 9%
PGV04 Ab binding: binds control antibody PGV04 in PG9 binder counter-screen; AID 651604; TR-FRET PGV04 antibody-gp120 binding, biochemical; 95% of 1,500 active; shares compounds with PG9 binder; inhibition, % at 6.7 µM; in the data active = inhibition above about 9.5%
Rev-erbA confirm: Rev-erb alpha (human) modulation, hit confirmation; shares compounds with Rev-erbA mod; Rev-erb alpha FITC-DNA binding, fluorescence polarization, 90 min; activation, % at 25 µM; 61% of 3,000 active; AID 1259319;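 active = activation at or above a set limit, or at least 3 SD above the negative control mean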
RORg counter: counter-screen for Rev-erb alpha modulators: RORgamma DNA binding; IC50, µM; purified RORgamma protein-FITC-DNA binding, fluorescence polarization; 8% of 910 active; shares compounds with Rev-erbA mod;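 active = Compounds whose fitted half-maximal concentration for disrupting protein-DNA binding is below 10 micromolar; the record names Rev-erb in its text, so the target is in doubt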
Large screens that a line does not name were inactive (follow-up assays come after a bar, where shown); ! = not active in a repeat. Compounds with a hit are over-represented: about 1.4% of the library has one in this group of screens.

CCCOc1ccc(/C(O)=C2\C(=O)C(=O)N(c3ccccn3)C2c2ccccc2F)cc1C (stereo unspecified)	PG9 binder 21 | PG9 binder conf 17 | PGV04 Ab binding 24
COc1cc(CC2COC(=O)C2Cc2ccc(O)c(OC)c2)ccc1O (stereo unspecified)	none (no result: NR2E3 ag-1, NR2E3 ag-2)
CC(CCN1CCC(C(O)(c2ccccc2)c2ccccc2)CC1)Oc1cc(F)cc(C#N)c1 (stereo unspecified)	none (no result: NR2E3 ag-1, PG9 binder, NR2E3 ag-2)
O=C(Nc1ccc(Br)c2ccccc12)c1ccc2ccccc2c1O	NR2E3 ag-1 107, PG9 binder 36, NR2E3 ag-2 38 | NR2E3 ag confirm 99 | GAL4-VP16 luc 79 | PG9 binder conf 31 | PGV04 Ab binding 37
CC1CCC(NS(=O)(=O)c2ccc(N3CCCC3=O)cc2)CC1 (stereo unspecified)	none | NR2E3 ag confirm inactive | GAL4-VP16 luc inactive
Cc1ccc2nc(-c3ccccn3)c(NC3CCCC3)n2c1	none | NR2E3 ag confirm inactive | GAL4-VP16 luc inactive
CN1CCCN(C(=O)CN2C(=O)CC(C)(C)S(=O)(=O)c3ccccc32)CC1	none (no result: NR2E3 ag-1, PG9 binder, NR2E3 ag-2)
COC(=O)c1ccc2nc(Nc3nc4c(F)cc(F)cc4s3)sc2c1	Rev-erbA mod 38 | NR2E3 ag confirm inactive | GAL4-VP16 luc inactive | Rev-erbA confirm 33 | RORg counter inactive
CCC1(O)C(=O)OCc2c1cc1n(c2=O)Cc2cc3cc(O)ccc3nc2-1 (stereo unspecified)	PG9 binder 19 (no result: NR2E3 ag-2) | NR2E3 ag confirm 90 | GAL4-VP16 luc inactive | PG9 binder conf 16 | PGV04 Ab binding 31
CC(C)(C)NCC(=Cc1ccccc1)C(=O)c1ccccc1	NR2E3 ag-1 87 (no result: NR2E3 ag-2) | NR2E3 ag confirm 83 | GAL4-VP16 luc inactive
COc1cccc(NS(=O)(=O)c2ccc3c(c2)NC(=O)C(C)S3)c1 (stereo unspecified)	none | NR2E3 ag confirm inactive | GAL4-VP16 luc inactive
CC(C)OC(=O)NCCOC(=O)Nc1ccc(Cl)c(Cl)c1	none | NR2E3 ag confirm 92 | GAL4-VP16 luc 74
c1ccc(CNc2ncnc3ccccc23)cc1	NR2E3 ag-1 80! | NR2E3 ag confirm 72 | GAL4-VP16 luc 71
O=C(CSc1nnc(-c2cccnc2)n1-c1ccc(Cl)cc1)Nc1ccc(S(=O)(=O)Nc2nccs2)cc1	none (no result: NR2E3 ag-1, PG9 binder, NR2E3 ag-2)
C/C(CC(C)(C)C1CCCCC1)=N\NC(N)=S	NR2E3 ag-1 81 | NR2E3 ag confirm inactive | GAL4-VP16 luc inactive
Cc1ccc(C(=O)C2CCN(CC(=O)NCc3cccs3)CC2)cc1	none (no result: NR2E3 ag-1, PG9 binder, NR2E3 ag-2)
COc1cc(OC)c(C(=O)OCC(=O)c2ccc3c(c2)NC(=O)CO3)cc1OC	none (no result: NR2E3 ag-2)
CC(C)N(Cc1cn(Cc2ccccc2)nn1)S(=O)(=O)c1ccccc1Br	none (no result: NR2E3 ag-1, PG9 binder, NR2E3 ag-2)
COC(=O)c1sccc1NC(=O)C1CC1	none
COc1ccc2nc(NC(=O)C3CCN(S(=O)(=O)c4cccc5nsnc45)CC3)sc2c1	none
c1ccn(-c2ccc(-c3noc(CCc4ccncc4)n3)cc2)c1	none (no result: NR2E3 ag-1, PG9 binder, NR2E3 ag-2)
O=C(O)c1cnn(-c2nc(-c3ccc(F)cc3)cs2)c1C(F)(F)F	none
CCN(C[C@H]1[C@@H](c2ccc(C3=CCCC3)cc2)[C@H](CO)N1C(=O)c1cccnc1)S(=O)(=O)c1ccccc1[N+](=O)[O-]	none (no result: NR2E3 ag-1, PG9 binder, NR2E3 ag-2)
CCc1cccc(NS(=O)(=O)c2ccc3c(c2)NC(=O)C(C)S3)c1 (stereo unspecified)	none | NR2E3 ag confirm inactive | GAL4-VP16 luc inactive
CC(=O)N1CCCc2cc(S(=O)(=O)N3CCCC(C(=O)N4CCN(c5cc(C)ccc5C)CC4)C3)ccc21 (stereo unspecified)	NR2E3 ag-1 98, Rev-erbA mod 17 | NR2E3 ag confirm 91 | GAL4-VP16 luc 79 | Rev-erbA confirm 18
CSc1nsc(SCC(=O)Nc2nc3ccc(C)cc3s2)n1	PG9 binder 10 | NR2E3 ag confirm inactive | GAL4-VP16 luc inactive | PG9 binder conf 14 | PGV04 Ab binding 18
CC(=O)CC/C=C(\C)CC/C=C(\C)CC/C=C(\C)CCC=C(C)C	none (no result: NR2E3 ag-1, PG9 binder, NR2E3 ag-2)
Cc1cc(OC[C@@H](O)CN2CCC(C(O)(c3ccccc3)c3ccccc3)CC2)ccc1Br	none (no result: NR2E3 ag-1, PG9 binder, NR2E3 ag-2)
COc1ccc(CNCCc2ccc(Cl)cc2)cc1OCc1ccccc1	none (no result: Rev-erbA mod, PG9 binder) | NR2E3 ag confirm 82 | GAL4-VP16 luc 71
CCN(CC)S(=O)(=O)c1cccc(C(=O)OCC(=O)c2ccc3c(c2)NC(=O)CO3)c1	none
COc1ccc(C(O)c2nc(-c3ccncc3)cs2)cc1 (stereo unspecified)	none (no result: NR2E3 ag-2) | NR2E3 ag confirm inactive | GAL4-VP16 luc inactive
O=C(c1cccc(F)c1F)N(Cc1ccccn1)CC1CCCO1 (stereo unspecified)	none (no result: NR2E3 ag-1, PG9 binder, NR2E3 ag-2)
Cc1ccc(-c2nc(NC(=O)CSc3nnnn3-c3ccccc3)ns2)cc1	NR2E3 ag-1 73, Rev-erbA mod 18, PG9 binder 13 | NR2E3 ag confirm 100 | GAL4-VP16 luc inactive | PG9 binder conf inactive | PGV04 Ab binding inactive | Rev-erbA confirm inactive
CCN(CC)C(=O)CC[C@H]1CC[C@]2(CCCN(Cc3ccc(N(C)C)cc3)C2)O1	none (no result: NR2E3 ag-1, PG9 binder, NR2E3 ag-2)
CC(C)CN1C(=O)[C@]2(CC(=O)N(C)C2c2ccccc2)c2cc(-n3cc(CN(C)C)nn3)ccc21 (stereo partly specified)	none (no result: NR2E3 ag-1, PG9 binder, NR2E3 ag-2)
CCN1/C(=C/c2ccc3cc(C)ccc3[n+]2CC)Sc2cc(C)ccc21	NR2E3 ag-1 90, Rev-erbA mod 29 (no result: NR2E3 ag-2) | NR2E3 ag confirm 100 | GAL4-VP16 luc 85 | Rev-erbA confirm 51 | RORg counter inactive
Cc1cc(C)cc(NC(=O)C2CCN(S(=O)(=O)c3ccc4[nH]c(=O)ccc4c3)CC2)c1	PG9 binder 13 | PG9 binder conf 16 | PGV04 Ab binding 30
CCN(CC)S(=O)(=O)c1ccc(Cl)c(C(=O)Nc2ccc(Cl)cc2[N+](=O)[O-])c1	none | NR2E3 ag confirm 70 | GAL4-VP16 luc inactive
Clc1ccccc1Nc1nc(NCc2ccccc2)nc2ccsc12	Rev-erbA mod 21, PG9 binder 18 (no result: NR2E3 ag-2) | NR2E3 ag confirm inactive | GAL4-VP16 luc inactive | PG9 binder conf 27 | PGV04 Ab binding 36 | Rev-erbA confirm inactive
COC(=O)[C@]12C[C@H](CC(=O)NCC34CC5CC(CC(C5)C3)C4)C(=O)N(CCc3ccc(OC)c(OC)c3)C1=C[C@H](C(C)C)O[C@@H]2C1CC1	none (no result: NR2E3 ag-1, PG9 binder, NR2E3 ag-2)
CCn1c2ccccc2c2cc(NC(=O)CSc3nnnn3-c3ccccc3)ccc21	Rev-erbA mod 39, PG9 binder 10 | NR2E3 ag confirm inactive | GAL4-VP16 luc inactive | PG9 binder conf 9.2 | PGV04 Ab binding 18 | Rev-erbA confirm 24
N#CC(C#N)=C(Nc1ccc(F)cc1)SCc1cccc(F)c1	NR2E3 ag-1 81 | NR2E3 ag confirm 89 | GAL4-VP16 luc 88
Cc1cc(C(=O)COc2cccnc2[N+](=O)[O-])c(C)n1-c1ccccc1F	none | NR2E3 ag confirm inactive | GAL4-VP16 luc inactive
